# Tested on: Staphylococcus aureus
# Test: Antimicrobial activity against Staphylococcus aureus ATCC 6538 after 24 hrs by MTT assay
# Settings: ATCC 6538, 24 h
row,Structure (SMILES),MIC [µg/mL]
1,COc1ccc2c(c1)CN(C1CC(c3ccc(Cl)cc3Cl)=NN1c1nc(-c3ccccc3F)oc1C)CC2 (centres undefined),1.56
2,COc1ccc2c(c1)CN(C1CC(c3ccc(-c4ccco4)cc3)=NN1c1nc(-c3ccccc3C(F)(F)F)oc1C)CC2 (centres undefined),1.56
3,COc1ccc2c(c1)CN(C1CC(c3ccc(Cl)cc3Cl)=NN1c1nc(-c3ccccc3C(F)(F)F)oc1C)CC2 (centres undefined),1.56
4,C=Cc1ccccc1-c1nc(N2N=C(c3ccc(-c4ccco4)cc3)CC2N2CCc3ccc(OC)cc3C2)c(C)o1 (centres undefined),3.12
5,C=Cc1ccccc1-c1nc(N2N=C(c3ccccc3C(F)(F)F)CC2N2CCc3ccccc3C2)c(C)o1 (centres undefined),12.5
6,Cc1oc(-c2ccccc2F)nc1N1N=C(c2ccccc2)CC1N1CCc2ccccc2C1 (centres undefined),6.25

# Next, values leading:
row,MIC [µg/mL],Structure (SMILES)
1,50,COc1ccc2c(c1)CN(C1CC(c3ccccc3F)=NN1c1nc(-c3ccccc3F)oc1C)CC2 (centres undefined)
2,6.25,COc1ccc2c(c1)CN(C1CC(c3ccccc3)=NN1c1nc(-c3ccc(F)cc3F)oc1C)CC2 (centres undefined)
3,50,C=Cc1ccccc1-c1nc(N2N=C(c3ccccc3)CC2N2CCc3ccc(OC)cc3C2)c(C)o1 (centres undefined)
4,25,COc1ccc2c(c1)CN(C1CC(c3ccccc3)=NN1c1nc(-c3ccccc3C(F)(F)F)oc1C)CC2 (centres undefined)

# Tested on: Pseudomonas fluorescens
# Test: Antimicrobial activity against Pseudomonas fluorescens ATCC 13525 after 24 hrs by MTT assay
# Settings: ATCC 13525, 24 h
row,Structure (SMILES),MIC [µg/mL]
1,COc1ccc2c(c1)CN(C1CC(c3ccc(Cl)cc3Cl)=NN1c1nc(-c3ccccc3F)oc1C)CC2 (centres undefined),> 50
2,COc1ccc2c(c1)CN(C1CC(c3ccc(-c4ccco4)cc3)=NN1c1nc(-c3ccccc3C(F)(F)F)oc1C)CC2 (centres undefined),25
3,COc1ccc2c(c1)CN(C1CC(c3ccc(Cl)cc3Cl)=NN1c1nc(-c3ccccc3C(F)(F)F)oc1C)CC2 (centres undefined),> 50
4,C=Cc1ccccc1-c1nc(N2N=C(c3ccc(-c4ccco4)cc3)CC2N2CCc3ccc(OC)cc3C2)c(C)o1 (centres undefined),25
5,C=Cc1ccccc1-c1nc(N2N=C(c3ccccc3C(F)(F)F)CC2N2CCc3ccccc3C2)c(C)o1 (centres undefined),50
6,Cc1oc(-c2ccccc2F)nc1N1N=C(c2ccccc2)CC1N1CCc2ccccc2C1 (centres undefined),12.5

# Second part, the compound after the results:
row,MIC [µg/mL],Structure (SMILES)
1,12.5,COc1ccc2c(c1)CN(C1CC(c3ccccc3F)=NN1c1nc(-c3ccccc3F)oc1C)CC2 (centres undefined)
2,25,COc1ccc2c(c1)CN(C1CC(c3ccccc3)=NN1c1nc(-c3ccc(F)cc3F)oc1C)CC2 (centres undefined)
3,> 50,C=Cc1ccccc1-c1nc(N2N=C(c3ccccc3)CC2N2CCc3ccc(OC)cc3C2)c(C)o1 (centres undefined)
4,> 50,COc1ccc2c(c1)CN(C1CC(c3ccccc3)=NN1c1nc(-c3ccccc3C(F)(F)F)oc1C)CC2 (centres undefined)

# Target: not listed separately
# Test: Inhibition of Bacillus subtilis DNA gyrase
# Settings: not given
# Method in brief: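 Gyrase purified from B. subtilis cells at 0–4 °C. Cells were lysed with lysozyme in HEPES-KOH pH 8.0/sucrose/Mg acetate/DTT/PMSF for 2.5 h, then treated with KCl–Brij. The cleared lysate at 0.2 M KCl went onto a column, eluted with ATP–Mg acetate–KCl, then high KCl, then urea, and was dialyzed to 0.05 M KCl. The read-out was DNA supercoiling activity.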
row,IC50 [µg/mL],Structure (SMILES)
1,> 125,COc1ccc2c(c1)CN(C1CC(c3ccccc3F)=NN1c1nc(-c3ccccc3F)oc1C)CC2 (centres undefined)
2,0.25,COc1ccc2c(c1)CN(C1CC(c3ccc(-c4ccco4)cc3)=NN1c1nc(-c3ccccc3C(F)(F)F)oc1C)CC2 (centres undefined)

# Tested on: Escherichia coli
# Test: Antimicrobial activity against Escherichia coli after 24 hrs by MTT assay
# Settings: not given
row,Structure (SMILES),MIC [µg/mL]
1,COc1ccc2c(c1)CN(C1CC(c3ccc(Cl)cc3Cl)=NN1c1nc(-c3ccccc3F)oc1C)CC2 (centres undefined),> 50
2,COc1ccc2c(c1)CN(C1CC(c3ccc(-c4ccco4)cc3)=NN1c1nc(-c3ccccc3C(F)(F)F)oc1C)CC2 (centres undefined),50
3,COc1ccc2c(c1)CN(C1CC(c3ccc(Cl)cc3Cl)=NN1c1nc(-c3ccccc3C(F)(F)F)oc1C)CC2 (centres undefined),> 50
4,C=Cc1ccccc1-c1nc(N2N=C(c3ccc(-c4ccco4)cc3)CC2N2CCc3ccc(OC)cc3C2)c(C)o1 (centres undefined),> 50
5,C=Cc1ccccc1-c1nc(N2N=C(c3ccccc3C(F)(F)F)CC2N2CCc3ccccc3C2)c(C)o1 (centres undefined),> 50
6,Cc1oc(-c2ccccc2F)nc1N1N=C(c2ccccc2)CC1N1CCc2ccccc2C1 (centres undefined),6.25

# Other lines, results leading:
row,MIC [µg/mL],Structure (SMILES)
1,50,COc1ccc2c(c1)CN(C1CC(c3ccccc3F)=NN1c1nc(-c3ccccc3F)oc1C)CC2 (centres undefined)
2,50,COc1ccc2c(c1)CN(C1CC(c3ccccc3)=NN1c1nc(-c3ccc(F)cc3F)oc1C)CC2 (centres undefined)
3,> 50,C=Cc1ccccc1-c1nc(N2N=C(c3ccccc3)CC2N2CCc3ccc(OC)cc3C2)c(C)o1 (centres undefined)
4,50,COc1ccc2c(c1)CN(C1CC(c3ccccc3)=NN1c1nc(-c3ccccc3C(F)(F)F)oc1C)CC2 (centres undefined)

# Target: DNA gyrase (Staphylococcus aureus, UniProt P0A0K8+P20831)
# Test: Inhibition of Staphylococcus aureus DNA gyrase
# Type: protein-complex assay
# Settings: not given
row,IC50 [µM],Structure (SMILES)
1,7.99,COc1ccc2c(c1)CN(C1CC(c3ccccc3F)=NN1c1nc(-c3ccccc3F)oc1C)CC2 (centres undefined)
2,0.418,COc1ccc2c(c1)CN(C1CC(c3ccc(-c4ccco4)cc3)=NN1c1nc(-c3ccccc3C(F)(F)F)oc1C)CC2 (centres undefined)

# Tested on: Bacillus subtilis
# Test: Antimicrobial activity against Bacillus subtilis ATCC 6633 after 24 hrs by MTT assay
# Type: functional
# Settings: ATCC 6633, 24 h
# Method in brief: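 Mueller-Hinton medium (casein hydrolysate, soluble starch, beef extract). Compounds were serially diluted in DMSO in medium, with an inoculum of about 10⁵ cfu/mL, and incubated at 37 °C for 24 h. MIC was read visually. MTT (2 mg/mL in PBS, pH 7.4) was then added for 4–5 h at room temperature. Dye was extracted with isopropanol containing 5% 1 mol/L HCl for 12 h, and OD was read at 550 nm.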
row,Structure (SMILES),MIC [µg/mL]
1,COc1ccc2c(c1)CN(C1CC(c3ccc(Cl)cc3Cl)=NN1c1nc(-c3ccccc3F)oc1C)CC2 (centres undefined),1.56
2,COc1ccc2c(c1)CN(C1CC(c3ccc(-c4ccco4)cc3)=NN1c1nc(-c3ccccc3C(F)(F)F)oc1C)CC2 (centres undefined),1.56
3,COc1ccc2c(c1)CN(C1CC(c3ccc(Cl)cc3Cl)=NN1c1nc(-c3ccccc3C(F)(F)F)oc1C)CC2 (centres undefined),3.12
4,C=Cc1ccccc1-c1nc(N2N=C(c3ccc(-c4ccco4)cc3)CC2N2CCc3ccc(OC)cc3C2)c(C)o1 (centres undefined),3.12
5,C=Cc1ccccc1-c1nc(N2N=C(c3ccccc3C(F)(F)F)CC2N2CCc3ccccc3C2)c(C)o1 (centres undefined),12.5
6,Cc1oc(-c2ccccc2F)nc1N1N=C(c2ccccc2)CC1N1CCc2ccccc2C1 (centres undefined),25

# More lines, now with the values ahead:
row,MIC [µg/mL],Structure (SMILES)
1,12.5,COc1ccc2c(c1)CN(C1CC(c3ccccc3F)=NN1c1nc(-c3ccccc3F)oc1C)CC2 (centres undefined)
2,6.25,COc1ccc2c(c1)CN(C1CC(c3ccccc3)=NN1c1nc(-c3ccc(F)cc3F)oc1C)CC2 (centres undefined)
3,50,C=Cc1ccccc1-c1nc(N2N=C(c3ccccc3)CC2N2CCc3ccc(OC)cc3C2)c(C)o1 (centres undefined)
4,12.5,COc1ccc2c(c1)CN(C1CC(c3ccccc3)=NN1c1nc(-c3ccccc3C(F)(F)F)oc1C)CC2 (centres undefined)

# Reference: ChEMBL document CHEMBL1143389, “Synthesis, structure and antibacterial activity of new 2-(1-(2-(substituted-phenyl)-5-methyloxazol-4-yl)-3-(2-substitued-phenyl)-4,5-dihydro-1H-pyrazol-5-yl)-7-substitued-1,2,3,4-tetrahydroisoquinoline derivatives” (Bioorg Med Chem, 2009)
